Among the data in ChEMBL document CHEMBL1150327, “E,E-2-Benzylidene-6-(nitrobenzylidene)cyclohexanones: syntheses, cytotoxicity and an examination of some of their electronic, steric, and hydrophobic properties” (Bioorg Med Chem, 2008) are IC50, logP and Activity values, retold here.

Active and inactive are the calls of the source. The rule behind the calls is not given here.

One data set deals with CCRF-CEM. As to the kind of experiment: Cytotoxicity against human CEM cells after 72 hrs. The format is functional, cell-based. An outline of the steps:
(§1)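 Compounds tested over a range of concentrations on cells in RPMI 1640 medium at 37 °C for 72 h. IC50 taken as the concentration inhibiting cell growth by 50%.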

Data set [1] is described as follows: Cytotoxicity against human Molt4/C8 cells after 72 hrs. In kind it is functional, cell-based. The following applies: MOLT-4, 72 h. An outline of the steps:
as §1

For a further data set, the system named is L1210. Description: Cytotoxicity against mouse L1210 cells after 48 hrs. The format is functional, cell-based. The following applies: L1210, 48 h. An outline of the steps:
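Murine L1210 lymphoid leukemia cells exposed to graded compound concentrations in RPMI 1640 at 37 °C for 48 h. IC50 is the concentration giving 50% growth inhibition.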

Data set [2] in a line: Lipophilicity, log P of the compound. The format is physicochemical. To be noted: calculated. The method, boiled down: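 Calculated logP, generated with the JME molecular editor rather than measured.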
The test system of another data set is Liver. As to the kind of experiment: Stimulation of respiration in rat liver mitochondria. The format is functional. An outline of the steps:
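Liver mitochondria isolated from rats anesthetized with isoflurane and decapitated. Oxygen consumption measured by polarography. Compound tested at 10 μM, with a DMSO solvent control (4 μL). Differences judged against standard deviations.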

As a reminder, the IC50 is the midpoint of a concentration-inhibition curve. A lower IC50 goes with greater potency in that assay. One may read the logP as a log measure of how a compound divides between an organic and an aqueous phase.

In the case of `O=C1/C(=C/c2ccc(F)cc2)CCC/C1=C\c1ccc([N+](=O)[O-])cc1`, the IC50 with CCRF-CEM amounted to 18.6 µM; in data set [1], 17.1 µM; in the data set on L1210, 26.8 µM. Also, the logP in data set [2] was 5.08.
Turning to `O=C1/C(=C/c2ccc(Cl)cc2)CCC/C1=C\c1cccc([N+](=O)[O-])c1`, the IC50 is 1.75 µM in the data set on CCRF-CEM, 2.02 µM in data set [1] and 9.16 µM in the data set with L1210. The logP in data set [2] is 5.58.
Consider `O=C1CCCC/C1=C\c1cccc([N+](=O)[O-])c1`, for which the IC50 in the data set on CCRF-CEM was 8.12 µM; in data set [1] it was 8.28 µM; in the data set on L1210 it was 50.1 µM.
For the molecule `COc1cc(/C=C2\CCC/C(=C\c3cccc([N+](=O)[O-])c3)C2=O)cc(OC)c1OC`, the IC50 in the data set with CCRF-CEM stood at 45.2 µM; in data set [1] it was 44 µM; in the data set with L1210, 42.2 µM. Besides, the logP in data set [2] is 4.53.
As for `COc1cc(/C=C2\CCC/C(=C\c3ccccc3[N+](=O)[O-])C2=O)cc(OC)c1OC`, the IC50 in the data set on CCRF-CEM was determined as 0.402 µM; in data set [1], 0.702 µM; in the data set with L1210, 1.52 µM. The logP in data set [2] is 4.33. Also, the outcome with Liver was Active.
For the molecule `CN(C)c1ccc(/C=C2\CCC/C(=C\c3ccc([N+](=O)[O-])cc3)C2=O)cc1`, the half-inhibitory concentration (IC50) (in the data set on CCRF-CEM; in data set [1]; in the data set with L1210) was greater than 500 µM each time. In addition, the log partition coefficient (logP) in data set [2] was 5.03.
As to `Cc1ccc(/C=C2\CCC/C(=C\c3cccc([N+](=O)[O-])c3)C2=O)cc1`, the figures for the IC50 (with CCRF-CEM; in data set [1]; with L1210) were 10.1 µM, 9.53 µM and 41.8 µM, respectively. In data set [2], the logP was 5.35.
For the molecule `COc1ccc(/C=C2\CCC/C(=C\c3ccccc3[N+](=O)[O-])C2=O)cc1`, the IC50 with CCRF-CEM stood at 7.45 µM; in data set [1] it was 8.9 µM; in the data set on L1210, 42.4 µM. The logP in data set [2] is 4.76.
With `CN(C)c1ccc(/C=C2\CCC/C(=C\c3ccccc3[N+](=O)[O-])C2=O)cc1`, the half-maximal inhibitory concentration (IC50) is 168 µM in the data set with CCRF-CEM, 122 µM in data set [1] and 164 µM in the data set on L1210. The logP in data set [2] is 4.8.
In the case of `O=C1CCCC/C1=C\c1ccccc1[N+](=O)[O-]`, the results for the IC50 (in the data set on CCRF-CEM; in data set [1]; with L1210) were 36.4 µM, 33.3 µM and 23.8 µM, respectively.
Take `COc1cc(/C=C2\CCC/C(=C\c3ccc([N+](=O)[O-])cc3)C2=O)cc(OC)c1OC`: the results for the IC50 (in the data set with CCRF-CEM; in data set [1]; in the data set on L1210) were 4.61 µM, 6.42 µM and 6.97 µM, respectively. For the same molecule, the log partition coefficient (logP) in data set [2] was 4.56. In the data set with Liver, the result was Active.
For the molecule `Cc1ccc(/C=C2\CCC/C(=C\c3ccccc3[N+](=O)[O-])C2=O)cc1`, the results for the IC50 (in the data set with CCRF-CEM; in data set [1]; with L1210) were 6.09 µM, 7.52 µM and 7.77 µM, respectively. The logP in data set [2] is 5.15.
For `CN(C)c1ccc(/C=C2\CCC/C(=C\c3cccc([N+](=O)[O-])c3)C2=O)cc1` the same measures were 11.7 µM, 10.9 µM, 156 µM and 5.01.
Turning to `COc1ccc(/C=C2\CCC/C(=C\c3ccc([N+](=O)[O-])cc3)C2=O)cc1`, the IC50 in the data set on CCRF-CEM was determined as 250 µM; in data set [1], 300 µM; in the data set with L1210 it was 240 µM. In data set [2], the log partition coefficient (logP) was 4.98.
For `O=C1/C(=C/c2ccc(F)cc2)CCC/C1=C\c1ccccc1[N+](=O)[O-]` the same measures were 1.51 µM, 1.87 µM, 8.4 µM and 4.86.
Taken in the same sequence, the figures for `O=C1/C(=C/c2ccccc2)CCC/C1=C\c1ccc([N+](=O)[O-])cc1` were 9.32 µM, 8.35 µM, 9.8 µM and 4.93.
Taken in the same sequence, the figures for `O=C1/C(=C/c2ccc(Cl)cc2)CCC/C1=C\c1ccc([N+](=O)[O-])cc1` were 8.18 µM, 9.12 µM, 9.41 µM and 5.61.
In the case of `O=C1/C(=C/c2ccccc2)CCC/C1=C\c1ccccc1[N+](=O)[O-]`, the IC50 in the data set on CCRF-CEM was determined as 0.925 µM; in data set [1], 1.48 µM; with L1210, 4.84 µM. In addition, the logP in data set [2] is 4.7.
Take `O=C1/C(=C/c2ccc(F)cc2)CCC/C1=C\c1cccc([N+](=O)[O-])c1`: the IC50 in the data set on CCRF-CEM came out at 5.05 µM; in data set [1], 5.12 µM; with L1210, 16.3 µM. Further, in data set [2], the logP is 5.06.
Take `O=C1/C(=C/c2ccccc2)CCC/C1=C\c1cccc([N+](=O)[O-])c1`: the IC50 with CCRF-CEM is 2.29 µM; in data set [1] it was 1.7 µM; in the data set with L1210, 9.44 µM. Also, the logP in data set [2] is 4.9.
On to `O=C1CCCC/C1=C\c1ccc([N+](=O)[O-])cc1`, for which the IC50 came out at 19.3 µM in the data set with CCRF-CEM, 13.9 µM in data set [1] and 46.5 µM in the data set on L1210.
As for `Cc1ccc(/C=C2\CCC/C(=C\c3ccc([N+](=O)[O-])cc3)C2=O)cc1`, the IC50 in the data set with CCRF-CEM was determined as 8.53 µM; in data set [1], 8.44 µM; in the data set with L1210 it was 8.16 µM. In addition, the logP in data set [2] was 5.38.
As to `COc1ccc(/C=C2\CCC/C(=C\c3cccc([N+](=O)[O-])c3)C2=O)cc1`, the IC50 with CCRF-CEM was 8.22 µM; in data set [1], 7.98 µM; in the data set on L1210, 29.5 µM. Also, in data set [2], the logP was 4.96.
For `O=C1/C(=C/c2ccc(Cl)cc2)CCC/C1=C\c1ccccc1[N+](=O)[O-]` the same measures were 1.75 µM, 3.86 µM, 9.38 µM and 5.38.
